Laboratory results taken from ChEMBL document CHEMBL1177742, “Withanolide A and asiatic acid modulate multiple targets associated with amyloid-beta precursor protein processing and amyloid-beta protein clearance” (J Nat Prod, 2010).
Active and inactive are the calls of the source. The calls are words filed in the database; no cut-off is given here.

Key:
Cortical neurone [1] = test: Induction of ADAM10 activation in Sprague-Dawley rat primary cortical neurons after 24 hrs by immunoblot analysis; assay type: functional, cell-based
Outline: (§1)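 Primary cortical neurons (1-day-old Sprague-Dawley pups, 3–4 day cultures) treated 24 h at 0–100 μM or 0–10 μM, with DMSO control. Lysed in RIPA, protein quantified by BCA, equal amounts run on 10% Tris–HCl gels, nitrocellulose transfer. BACE1 and ADAM10 antibodies each 1:1000 overnight at 4 °C, HRP secondary, chemiluminescence. Mature ADAM10 is the ~60 kDa band. Bands normalized to actin; mean ± S.D., n=3, Student's t-test.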

Cortical neurone [2] = test: Induction of matured ADAM10 level in Sprague-Dawley rat primary cortical neurons after 24 hrs by immunoblot analysis; assay type: functional, cell-based; outline: as §1
Cortical neurone [3] = test: Induction of NEP levels in Sprague-Dawley rat primary cortical neurons at 5 uM after 24 hrs by immunoblot analysis; assay type: functional, cell-based
Outline: (§2)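 Cortical neurons from neonatal Sprague-Dawley rats treated 24 h at 0, 5, 20, 100 μM or 0, 1, 5, 10 μM, with DMSO control. Lysates were immunoblotted on 10% Tris–HCl gels with IDE or NEP antibody (1:1000, 4 °C overnight), nitrocellulose transfer, HRP detection. Intensities normalized to actin; mean ± S.D. of three independent experiments, Student's t-test.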

Cortical neurone [4] = test: Induction of IDE levels in Sprague-Dawley rat primary cortical neurons at 5 to 100 uM after 24 hrs by immunoblot analysis; assay type: functional, cell-based; settings: 1 to 10 uM, in the assay text read “1 to 10 uM” for “5 to 100 uM”; outline: as §2
Cortical neurone [5] = test: Cytotoxicity against Sprague-Dawley rat primary cortical neurons assessed as cell morphology at 10 uM after 24 hrs by MAP2 immunostaining; assay type: cell-based
Outline: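 Cortical neurons from 1-day-old Sprague-Dawley pups, plated on poly-D-lysine at 1 × 10^6 cells/well in DMEM with 10% horse serum, used at 3–4 days in culture. Treated 24 h alongside DMSO control (0.01% or 0.1%). Fixed in 4% paraformaldehyde, blocked with Triton X-100/BSA, MAP-2 (1:50) overnight at 4 °C, rhodamine secondary, imaged by fluorescence microscopy at 40X.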

Cortical neurone [6] = test: Reduction of BACE1 expression in Sprague-Dawley rat primary cortical neurons after 24 hrs by immunoblot analysis; assay type: functional, cell-based; outline: as §1
Cortical neurone [7] = test: Cytotoxicity against Sprague-Dawley rat primary cortical neurons assessed as cell morphology at 100 uM after 24 hrs by MAP2 immunostaining; assay type: cell-based
Outline: (§3)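 Neurons from 1-day-old pups were plated at 1 × 10^6 cells/well on poly-D-lysine in DMEM with 10% horse serum, 25 mM glucose, 10 mM HEPES, 2 mM glutamine and antibiotics. Day 3–4 cultures were treated 24 h (vehicle 0.1% DMSO), fixed in 4% paraformaldehyde, blocked (0.1% Triton X-100, 1% BSA), stained with MAP-2 1:50 overnight at 4 °C plus rhodamine secondary, and imaged by fluorescence microscopy (40X).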

Cortical neurone [8] = test: Cytotoxicity against Sprague-Dawley rat primary cortical neurons assessed as cell death at 100 uM after 24 hrs by MAP2 immunostaining; assay type: cell-based; outline: as §3
[9] = tested on: ADAM10 (alpha-secretase) (Rattus norvegicus); test: Increase in alpha-secretase activity in Sprague-Dawley rat primary cortical neurons assessed as increase in C83 level by immunoblot analysis; settings: Cerebral cortex neuron
[10] = tested on: ADAM10 (alpha-secretase) (Rattus norvegicus); test: Increase in alpha-secretase activity in Sprague-Dawley rat primary cortical neurons assessed as increase in sAPPalpha level by immunoblot analysis; settings: Cerebral cortex neuron
Cortical neurone [11] = test: Induction of IDE levels in Sprague-Dawley rat Alzheimer's disease model primary cortical neurons after 24 hrs by immunoblot analysis; assay type: functional, cell-based
Cortical neurone [12] = test: Induction of IDE levels in Sprague-Dawley rat primary cortical neurons after 24 hrs by immunoblot analysis; assay type: functional, cell-based; outline: as §2

Row | Compound | Activity (Cortical neurone [1]) | Activity (Cortical neurone [2]) | Activity (Cortical neurone [3]) | Activity (Cortical neurone [4]) | Activity (Cortical neurone [5]) | Activity (Cortical neurone [6]) | Activity (Cortical neurone [7]) | Activity (Cortical neurone [8]) | Activity [9] | Activity [10] | Activity (Cortical neurone [11]) | Activity (Cortical neurone [12])
1 | C[C@H]1[C@H](C)CC[C@]2(C(=O)O)CC[C@]3(C)C(=CC[C@@H]4[C@@]5(C)C[C@@H](O)[C@H](O)[C@@](C)(CO)[C@@H]5CC[C@]43C)[C@H]12 [ASIATIC ACID] | Dose-dependent effect | Dose-dependent effect | Active | inactive | Non-toxic | Dose-dependent effect | – | – | – | – | – | –
2 | CC1=C(C)C(=O)O[C@@H]([C@](C)(O)[C@H]2CC[C@H]3[C@@H]4[C@@H]5O[C@@H]5[C@@]5(O)CC=CC(=O)[C@]5(C)[C@H]4CC[C@]23C)C1 [WITHANOLIDE A] | Dose-dependent effect | Dose-dependent effect | – | – | – | Dose-dependent effect | Non-toxic | Non-toxic | Active | Active | Active | Dose-dependent effect
